# Source: ChEMBL document CHEMBL4308899, “Design, synthesis and QSAR study of 2'-hydroxy-4'-alkoxy chalcone derivatives that exert cytotoxic activity by the mitochondrial apoptotic pathway” (Bioorg Med Chem, 2019)
# Activity calls are given as the source filed them. The rule behind the calls is not given here.
# Assays:
# [1] = test system: PC-3; test: Antiproliferative activity against human PC3 cells after 48 hrs by CellTiter 96 AQueous one solution cell proliferation assay; format: functional, cell-based; conditions: PC-3, 48 h
# How it was run: (§1)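 Cells plated at 8000/well; test agents dissolved in DMSO and tested at 80, 8, 0.8, 0.08 and 0.008 μg/mL for 48 h at 37°C, 5% CO2. PC3 and CaSki were grown in RPMI-1640, MCF7 in Eagle's MEM, with 10% FBS and 2 mM glutamine. Podophyllotoxin served as positive control. Viability read by MTS-type reagent absorbance at 450 nm. Triplicates in three independent experiments; IC50 by regression.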
# [2] = test system: MCF7; test: Antiproliferative activity against human MCF7 cells after 48 hrs by CellTiter 96 AQueous one solution cell proliferation assay; format: functional, cell-based; conditions: MCF7, 48 h; how it was run: as §1
# [3] = Antiproliferative activity against human HF6 cells after 48 hrs by CellTiter 96 AQueous one solution cell proliferation assay; format: functional, cell-based
# [4] = test system: Ca-Ski; test: Antiproliferative activity against human CaSki cells after 48 hrs by CellTiter 96 AQueous one solution cell proliferation assay; format: functional, cell-based; how it was run: as §1
# [5] = test system: PC-3; test: Cell cycle arrest in human PC3 cells assessed as accumulation at sub-G1 phase at 0.12 uM after 48 hrs by RNAse/propidium iodide staining-based flow cytometric analysis (reference value: 0.00%); format: functional
# [6] = test system: BJ; test: Cytotoxicity against human BJ cells after 48 hrs by CellTiter 96 AQueous one solution cell proliferation assay; format: cell-based
# [7] = test system: PC-3; test: Cell cycle arrest in human PC3 cells assessed as accumulation at S phase at 0.12 uM after 48 hrs by RNAse/propidium iodide staining-based flow cytometric analysis (reference value: 19.7%); format: functional
# [8] = test system: PC-3; test: Induction of apoptosis in human PC3 cells assessed as chromatin condensation at 0.005 uM after 48 hrs by acridine orange/ethidium bromide staining-based epifluorescence microscopic analysis; format: functional, cell-based
# How it was run: (§2)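 PC3 cells, 25000 per well in 24-well plates, treated 48 h; H2O2 30 min served as apoptosis control, boiling at 95°C for 10 sec as necrosis control. Cells then exposed to acridine orange/ethidium bromide (100 μg/mL each) and examined by fluorescence microscopy. Scored by nuclear morphology: chromatin condensation, orange condensed chromatin (late apoptosis), apoptotic bodies.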
# [9] = test system: PC-3; test: Induction of apoptosis in human PC3 cells assessed as formation of apoptotic bodies at 0.005 uM after 48 hrs by acridine orange/ethidium bromide staining-based epifluorescence microscopic analysis; format: functional, cell-based; how it was run: as §2
# [10] = test system: PC-3; test: Cell cycle arrest in human PC3 cells assessed as accumulation at G2/M phase at 0.12 uM after 48 hrs by RNAse/propidium iodide staining-based flow cytometric analysis (reference value: 24.9%); format: functional
# [11] = test system: PC-3; test: Induction of apoptosis in human PC3 cells assessed as plasma membrane blebbing at 0.005 uM after 48 hrs by acridine orange/ethidium bromide staining-based epifluorescence microscopic analysis; format: functional, cell-based; how it was run: as §2
# [12] = test system: PC-3; test: Cell cycle arrest in human PC3 cells assessed as accumulation at G1 phase at 0.12 uM after 48 hrs by RNAse/propidium iodide staining-based flow cytometric analysis (reference value: 55.6%); format: functional
# [13] = test system: PC-3; test: Induction of apoptosis in human PC3 cells assessed as formation of apoptotic bodies at IC50 after 48 hrs by acridine orange/ethidium bromide staining-based epifluorescence microscopic analysis; format: functional, cell-based
# [14] = test system: PC-3; test: Induction of apoptosis in human PC3 cells assessed as upregulation of Bax mRNA expression after 48 hrs by RT-PCR analysis; format: functional, cell-based
# How it was run: (§3)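 PC3 cells (1.25×10^5) were treated 48 h, then RNA was isolated. Bcl-2 and Bax mRNA were measured by RT-PCR with GAPDH as internal control.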
# [15] = test system: PC-3; test: Cell cycle arrest in human PC3 cells assessed as accumulation at G2/M phase at 13.75 uM after 48 hrs by RNAse/propidium iodide staining-based flow cytometric analysis (reference value: 24.9%); format: functional
# [16] = test system: PC-3; test: Induction of apoptosis in human PC3 cells assessed as plasma membrane blebbing at IC50 after 48 hrs by acridine orange/ethidium bromide staining-based epifluorescence microscopic analysis; format: functional, cell-based
# [17] = test system: PC-3; test: Cell cycle arrest in human PC3 cells assessed as accumulation at S phase at 13.75 uM after 48 hrs by RNAse/propidium iodide staining-based flow cytometric analysis (reference value: 19.7%); format: functional
# [18] = test system: PC-3; test: Cell cycle arrest in human PC3 cells assessed as accumulation at G1 phase at 13.75 uM after 48 hrs by RNAse/propidium iodide staining-based flow cytometric analysis (reference value: 55.6%); format: functional
# [19] = test system: PC-3; test: Induction of apoptosis in human PC3 cells assessed as increase in caspase 3/7 activity by Caspase 3/7-Glo luminescence assay; format: functional, cell-based
# How it was run: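 PC3 cells (8000) were treated, and caspase-3/7 activity was then read by Caspase-Glo 3/7 luminescence. Results are relative luminescence units versus untreated control; paclitaxel was included as a comparator.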
# [20] = test system: PC-3; test: Induction of apoptosis in human PC3 cells assessed as chromatin condensation at IC50 after 48 hrs by acridine orange/ethidium bromide staining-based epifluorescence microscopic analysis; format: functional, cell-based
# [21] = test system: PC-3; test: Induction of apoptosis in human PC3 cells assessed as down regulation of Bcl2 mRNA expression after 48 hrs by RT-PCR analysis; format: functional, cell-based; how it was run: as §3
# [22] = test system: PC-3; test: Cell cycle arrest in human PC3 cells assessed as accumulation at sub-G1 phase at 13.75 uM after 48 hrs by RNAse/propidium iodide staining-based flow cytometric analysis (reference value: 0.00%); format: functional
# [23] = test system: PC-3; test: Cell cycle arrest in human PC3 cells assessed as accumulation at sub-G1 phase at 8.2 uM after 48 hrs by RNAse/propidium iodide staining-based flow cytometric analysis (reference value: 0.00%); format: functional
# [24] = test system: PC-3; test: Cell cycle arrest in human PC3 cells assessed as accumulation at S phase at 8.2 uM after 48 hrs by RNAse/propidium iodide staining-based flow cytometric analysis (reference value: 19.7%); format: functional
# [25] = test system: PC-3; test: Cell cycle arrest in human PC3 cells assessed as accumulation at G1 phase at 8.2 uM after 48 hrs by RNAse/propidium iodide staining-based flow cytometric analysis (reference value: 55.6%); format: functional
# [26] = test system: PC-3; test: Cell cycle arrest in human PC3 cells assessed as accumulation at G2/M phase at 8.2 uM after 48 hrs by RNAse/propidium iodide staining-based flow cytometric analysis (reference value: 24.9%); format: functional
# [27] = test system: PC-3; test: Cell cycle arrest in human PC3 cells assessed as accumulation at sub-G1 phase at 11.81 uM after 48 hrs by RNAse/propidium iodide staining-based flow cytometric analysis (reference value: 0.00%); format: functional
# [28] = test system: PC-3; test: Cell cycle arrest in human PC3 cells assessed as accumulation at G2/M phase at 11.81 uM after 48 hrs by RNAse/propidium iodide staining-based flow cytometric analysis (reference value: 24.9%); format: functional
# [29] = test system: PC-3; test: Cell cycle arrest in human PC3 cells assessed as accumulation at S phase at 11.81 uM after 48 hrs by RNAse/propidium iodide staining-based flow cytometric analysis (reference value: 19.7%); format: functional
# [30] = test system: PC-3; test: Cell cycle arrest in human PC3 cells assessed as accumulation at G1 phase at 11.81 uM after 48 hrs by RNAse/propidium iodide staining-based flow cytometric analysis (reference value: 55.6%); format: functional
# [31] = test system: PC-3; test: Antiproliferative activity against human PC3 cells after 72 hrs by CyQuant dye-based assay; format: functional, cell-based; conditions: PC-3, 72 h
Compound,IC50 [1] [µM],IC50 [2] [µM],IC50 [3] [µM],IC50 [4] [µM],IC50 [6] [µM],other results
COc1ccc(C(=O)/C=C/c2ccccc2)c(O)c1I,34,> 50,> 50,> 50,,
COc1cc([C@@H]2c3cc4c(cc3[C@H](O)[C@H]3COC(=O)[C@H]23)OCO4)cc(OC)c1OC [PODOFILOX],0.12,0.28,0.0369,0.3,5,Activity [5]: 35.6%; Activity [7]: 9.82%; Activity [8]: Active; Activity [9]: Active; Activity [10]: 47%; Activity [11]: Active; Activity [12]: 8.31%
O=C(/C=C/c1ccccc1)c1ccc(OCc2ccccc2)cc1O,34.7,> 50,,> 50,,
COc1cc(O)c(C(=O)/C=C/c2ccccc2)cc1Br,> 50,> 50,38.9,> 50,,
CCCOc1ccc(C(=O)/C=C/c2ccccc2)c(O)c1,8.08,> 50,,> 50,16,
"O=C(/C=C/c1ccccc1)c1ccc(O)cc1O [2',4'-DIHYDROXYCHALCONE]",13.8,> 50,,,262,Activity [13]: Active; Activity [14]: Active; Activity [15]: 40.8%; Activity [16]: Active; Activity [17]: 10.7%; Activity [18]: 32.2%; Activity [19]: Active; Activity [20]: Active; Activity [21]: Active; Activity [22]: 16.3%
CCOc1ccc(C(=O)/C=C/c2ccccc2)c(O)c1,8.2,> 50,,,208,Activity [13]: Active; Activity [14]: Active; Activity [16]: Active; Activity [23]: 17.9%; Activity [19]: Active; Activity [20]: Active; Activity [21]: Active; Activity [24]: 7.69%; Activity [25]: 24.3%; Activity [26]: 50.1%
COc1ccc(C(=O)/C=C/c2ccccc2)c(O)c1,11.8,> 50,> 50,,239,Activity [13]: Active; Activity [14]: Active; Activity [16]: Active; Activity [27]: 13.6%; Activity [28]: 27.1%; Activity [19]: Active; Activity [20]: Active; Activity [21]: Active; Activity [29]: 16%; Activity [30]: 46.8%
COc1ccc(C(=O)/C=C/c2ccccc2)c(O)c1Br,47.8,> 50,> 50,> 50,,
O=C(/C=C/c1ccccc1O)c1ccccc1O,,,,,,IC50 [31]: 10.3 µM
CC(=O)Oc1ccc(C(=O)/C=C/c2ccccc2)c(O)c1,10,> 50,> 50,> 50,21.3,
COc1cc(O)c(C(=O)/C=C/c2ccccc2)cc1I,> 50,> 50,> 50,> 50,,
COc1ccc(C(=O)CCc2ccccc2)c(O)c1,> 50,> 50,> 50,> 50,,
